Experimental data reported in PMC6036231 (Journal of immunology (Baltimore, Md. : 1950), 2018).

Tests used:
THP-1 cells = assay: Real-time chemotaxis; type: cell-based, human; details: resting THP-1
Outline: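 Resting THP-1 cells kept at 0.5 x 10^6/ml in supplemented RPMI 1640 with 10% FBS at 37°C, 5% CO2. TAXIScan: 1 h migration at 37°C along gradients from 1 µl of 1 µM or 10 µM chemokine (1 µM CCL2 reference); no-stimulus basal. Frames every minute; manual tracking. FMI = y-axis distance/accumulated distance. Pooled from 3 experiments, 3 movies per condition.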

PGE2-treated THP-1 cells = assay: Real-time chemotaxis; type: cell-based, human
Outline: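 THP-1 cultured overnight with PGE2. Where stated, pre-incubated 15 min at room temperature with DMSO or 1 µM final antagonist. TAXIScan: 1 h migration at 37°C along gradients from 1 µl of 1 or 10 µM chemokine (1 µM CCL2 reference; no-stimulus basal). Frames every minute; cells tracked manually. FMI = y-axis distance/accumulated distance. Triplicate or quadruplicate runs per stimulus.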

human GPR35a [1] = target: T1, human GPR35a (Homo sapiens, UniProt Q9HC97); assay: Inositol phosphate assay, GPR35a with Gq-G13 chimera; type: cell-based; details: 30 minutes
T1 sequence (Q9HC97 whole entry): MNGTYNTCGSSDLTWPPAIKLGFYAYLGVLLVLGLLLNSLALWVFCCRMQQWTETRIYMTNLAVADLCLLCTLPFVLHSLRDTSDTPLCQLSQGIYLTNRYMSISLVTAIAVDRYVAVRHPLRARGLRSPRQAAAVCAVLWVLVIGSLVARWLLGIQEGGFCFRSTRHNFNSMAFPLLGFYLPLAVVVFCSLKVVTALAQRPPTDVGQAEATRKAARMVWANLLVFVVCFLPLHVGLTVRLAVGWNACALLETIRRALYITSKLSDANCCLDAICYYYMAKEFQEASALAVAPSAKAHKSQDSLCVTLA

human GPR35a [2] = target: T1, human GPR35a; assay: Inositol phosphate assay, GPR35a with Gq-Gi1/2 chimera; type: cell-based; details: 30 minutes
GPR35b = GPR35b (Homo sapiens, UniProt Q9HC97); assay: Inositol phosphate assay, GPR35b with Gq-Gi1/2 chimera; type: cell-based; details: 30 minutes
Sequence of GPR35b (Q9HC97 1-340 isoform Q9HC97-2): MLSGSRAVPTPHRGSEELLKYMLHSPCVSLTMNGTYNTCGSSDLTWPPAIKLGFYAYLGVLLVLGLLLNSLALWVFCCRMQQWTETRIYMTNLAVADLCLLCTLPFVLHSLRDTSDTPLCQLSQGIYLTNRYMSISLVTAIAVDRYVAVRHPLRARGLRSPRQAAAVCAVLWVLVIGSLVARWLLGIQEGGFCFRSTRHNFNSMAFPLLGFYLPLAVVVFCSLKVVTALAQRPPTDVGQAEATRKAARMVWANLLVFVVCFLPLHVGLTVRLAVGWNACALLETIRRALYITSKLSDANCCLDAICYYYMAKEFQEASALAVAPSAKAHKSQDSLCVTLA

3xHA-GPR35 = 3xHA-GPR35 (Homo sapiens, UniProt Q9HC97); assay: GPR35 endocytosis assay, L1.2 clone 23; type: cell-based; details: 37°C, 15 minutes
Sequence of 3xHA-GPR35 (Q9HC97 whole entry): as the sequence (Q9HC97 whole entry) above
Outline: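 L1.2 clone stably expressing N-terminal 3xHA-GPR35 (G418 1 mg/ml selection, limiting-dilution cloning), 2 x 10^6 cells/ml in RPMI/0.1% BSA. Mixed with equal volume of buffer holding agonist (20, 10 or 2 µM reference agonist; 2 µM chemokine) or DMSO vehicle. Incubated 15 min at 4°C (basal) and 37°C (endocytosis). Surface receptor by flow cytometry: anti-HA (10 µg/ml), FITC secondary, TO-PRO3.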

mouse GPR35 = mouse GPR35 (Mus musculus, UniProt Q9ES90); assay: BRET β-arrestin-2 recruitment assay, HEK293T cells, mouse GPR35; type: cell-based
Sequence of mouse GPR35 (Q9ES90 whole entry): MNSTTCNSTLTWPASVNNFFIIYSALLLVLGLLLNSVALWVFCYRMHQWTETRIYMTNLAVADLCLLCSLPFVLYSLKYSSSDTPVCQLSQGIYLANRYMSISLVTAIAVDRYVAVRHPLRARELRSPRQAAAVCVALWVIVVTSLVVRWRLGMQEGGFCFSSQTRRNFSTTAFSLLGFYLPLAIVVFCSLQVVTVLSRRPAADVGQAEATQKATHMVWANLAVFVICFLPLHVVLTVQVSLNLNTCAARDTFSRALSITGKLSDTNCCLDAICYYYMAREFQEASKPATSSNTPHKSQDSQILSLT
Outline: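 HEK293T cells transiently transfected with polyethylenimine to co-express mouse GPR35 and β-arrestin-2, used 48 h after transfection. β-arrestin-2 recruitment read by bioluminescence resonance energy transfer.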

rat GPR35 = rat GPR35 (Rattus norvegicus, UniProt Q33BM1); assay: BRET β-arrestin-2 recruitment assay, HEK293T cells, rat GPR35; type: cell-based
Sequence of rat GPR35 (Q33BM1 1-306): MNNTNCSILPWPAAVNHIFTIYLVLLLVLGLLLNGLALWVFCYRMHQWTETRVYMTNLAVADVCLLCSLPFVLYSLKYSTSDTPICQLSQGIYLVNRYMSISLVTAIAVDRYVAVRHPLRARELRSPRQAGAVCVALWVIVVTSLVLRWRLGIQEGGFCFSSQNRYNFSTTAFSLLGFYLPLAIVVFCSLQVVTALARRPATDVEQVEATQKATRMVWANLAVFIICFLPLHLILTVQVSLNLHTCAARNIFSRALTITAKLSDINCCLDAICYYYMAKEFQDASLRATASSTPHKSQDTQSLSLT

primary human monocytes = assay: Real-time chemotaxis; type: cell-based; details: 1 μM ML145
Outline: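 Monocytes isolated from healthy donor blood by negative selection (RosetteSep). Pre-incubated 15 min at room temperature in buffer with DMSO vehicle or 1 µM final antagonist. TAXIScan: 1 h migration at 37°C along gradients formed by 1 µl chemokine; no-stimulus basal. Images every minute; individual cells tracked manually; FMI parallel to gradient calculated per cell.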

[3] = target: T2, recombinant human chymase (Homo sapiens, UniProt P23946); assay: Chemokine digestion with chymase, SDS-PAGE; type: biochemical; details: 18hr incubation, 37°C
T2 sequence (P23946 22-247): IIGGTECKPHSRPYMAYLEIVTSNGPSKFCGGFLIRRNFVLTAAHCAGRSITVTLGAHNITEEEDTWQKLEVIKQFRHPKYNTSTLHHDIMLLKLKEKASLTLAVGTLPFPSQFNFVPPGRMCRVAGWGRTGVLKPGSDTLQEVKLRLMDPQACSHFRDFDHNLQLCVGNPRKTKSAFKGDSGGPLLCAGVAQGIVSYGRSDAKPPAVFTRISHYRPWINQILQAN
Outline: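 20 µg chemokine in 100 mM Tris-HCl pH 7.8, 10 mM CaCl2, split; one half given 0.1-0.4 µg chymase; both 18 h at 37°C. Samples in Tris-glycine SDS buffer heated 95°C 10 min, run on 4-12% Bis-Tris gels at 150 V for 50 min. Fixed in 25% isopropanol/10% acetic acid, stained with 0.25% Coomassie G-250 2 h, destained overnight; n=3.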

CCR1 = target: T3, CCR1 (Homo sapiens, UniProt P32246); assay: Boyden chamber chemotaxis, CCR1 transfectants; type: cell-based; details: cleaved versus uncleaved chemokine
T3 sequence (P32246 1-355): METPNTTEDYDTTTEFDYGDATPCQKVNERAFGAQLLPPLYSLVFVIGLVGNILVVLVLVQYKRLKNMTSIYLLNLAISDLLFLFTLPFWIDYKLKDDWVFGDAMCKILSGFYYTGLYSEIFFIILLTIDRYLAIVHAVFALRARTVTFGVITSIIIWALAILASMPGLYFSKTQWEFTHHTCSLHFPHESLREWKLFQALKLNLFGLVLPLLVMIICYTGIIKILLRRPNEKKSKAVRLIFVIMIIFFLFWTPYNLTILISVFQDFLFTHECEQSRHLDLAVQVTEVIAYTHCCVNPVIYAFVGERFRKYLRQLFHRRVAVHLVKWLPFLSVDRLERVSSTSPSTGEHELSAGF
Outline: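 Chemokine digested for 18 h at 37°C with 0.1-0.4 µg recombinant human chymase in 100 mM Tris-HCl (pH 7.8), 10 mM CaCl2; undigested half incubated alongside. Cleaved and uncleaved forms tested on CCR1 transfectants in 96-well Boyden chambers: 5 h migration, 37°C, 5% CO2. Migrated cells quantified by ATP luminescence (Cell Titer-Glo); chemotactic index = response/buffer-alone basal; n=3.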

Question: With “CCL2: chemokine purchased from Peprotech EC” as the molecule, how does the “forward migration index (FMI‖) versus basal” value (THP-1 cells; 1μM) read?
Answer: The value was “significant response”.

Question: What about the “cell migration versus basal” value (THP-1 cells; gradient from 1μl of 1μM, 1 hour) of the same molecule?
Answer: The value was “many more cells were observed to migrate”.

Question: And the “forward migration index (FMI‖) versus basal” value (PGE2-treated THP-1 cells; 1μM, PGE2-treated THP-1)?
Answer: Its value is “significantly greater than the basal response”.

Question: And the “increase in the number of migrating cells versus basal” value (PGE2-treated THP-1 cells; 1μM, PGE2-treated THP-1)?
Answer: Its value is 6 fold.

Question: What does the source list for `N#Cc1cc(NC(=O)C(=O)O)c(Cl)c(NC(=O)C(=O)O)c1` [lodoxamide]?
Answer: pEC50, inositol phosphate production (human GPR35a [1]): 9.13 +/- 0.24; pEC50, inositol phosphate production (human GPR35a [2]): 8.64 +/- 0.08; pEC50, inositol phosphate production (GPR35b): 9.05 +/- 0.07; endocytosis of GPR35 (3xHA-GPR35; 1 μM and 10μM): Significant endocytosis; endocytosis of GPR35, direct comparison (3xHA-GPR35; 1 μM): significant endocytosis

Question: What does the source list for `CCCOc1ccccc1-c1nc2nn[nH]c2c(=O)[nH]1` [zaprinast]?
Answer: EC50 (mouse GPR35): 1050 nM; EC50 (rat GPR35): 91.2 nM

Question: `CC(/C=C1\SC(=S)N(CCCC(=O)Nc2ccc(C(=O)O)c(O)c2)C1=O)=C\c1ccccc1` [ML145] was tested. Which “effect of pre-exposure on response of cells to 1μM CXCL17” value (PGE2-treated THP-1 cells; 1 μM ML145, 15 minutes pre-incubation) did it give?
Answer: Its value is “no inhibitory effect”.

Question: And the “effect of pre-treatment on monocyte migration to CXCL17” value (primary human monocytes)?
Answer: The value was “unaffected”.

B1: CCL15: CC-chemokine with extended N-terminus, purchased from Peprotech EC (protein, UniProt Q16663 22-113, looked up)
C-C motif chemokine 15: QFTNDAETELMMSKLPLENPVVLNSFHFAADCCTSYISQSIPCSLMKSYFETSSECSKPGVIFLTKKGRQVCAKPSGPGVQDCMKKLKPYSI
Question: What does the source list for B1?
Answer: cleavage by chymase [3]: cleaved; effect of chymase cleavage on chemotactic potency (CCR1): increased potency

B2: CCL23: CC-chemokine with extended N-terminus, purchased from Peprotech EC (protein, UniProt P55773 22-120, looked up)
C-C motif chemokine 23: RVTKDAETEFMMSKLPLENPVLLDRFHATSADCCISYTPRSIPCSLLESYFETNSECSKPGVIFLTKKGRRFCANPSDKQVQVCMRMLKLDTRIKTRKN
Question: For B2, which cleavage by chymase [3] is on record?
Answer: Its cleavage by chymase is “cleaved”.

Question: And the “effect of chymase cleavage on chemotactic potency” value (CCR1)?
Answer: The value was “increased potency”.
